# Read-outs that look alike come from different tables or passages of the source. Marks after values point to notes of the source that are not given here.
# Experiments:
# [1] = target: T1, hM4 mAChR (Homo sapiens, UniProt P08173); format: binding; conditions: for LogαACh (logarithm of the binding cooperativity factor between M4-PAMs and ACh): CHO cells stably expressing hM4, mean ± SEM
# T1 sequence (P08173 1-479): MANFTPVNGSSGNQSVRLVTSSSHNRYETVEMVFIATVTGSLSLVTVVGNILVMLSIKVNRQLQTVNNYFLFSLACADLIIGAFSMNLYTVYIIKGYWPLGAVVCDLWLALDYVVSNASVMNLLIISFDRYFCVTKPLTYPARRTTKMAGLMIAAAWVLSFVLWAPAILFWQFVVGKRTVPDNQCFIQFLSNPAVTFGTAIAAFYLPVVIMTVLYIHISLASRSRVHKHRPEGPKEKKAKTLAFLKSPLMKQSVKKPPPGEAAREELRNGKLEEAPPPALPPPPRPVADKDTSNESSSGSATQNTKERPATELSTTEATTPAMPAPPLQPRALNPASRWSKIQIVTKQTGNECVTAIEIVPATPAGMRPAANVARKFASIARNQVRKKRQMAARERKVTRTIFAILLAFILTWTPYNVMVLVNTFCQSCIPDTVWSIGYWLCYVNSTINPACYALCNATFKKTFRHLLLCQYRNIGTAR
# Method in brief: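 Intact FlpIn CHO cells stably expressing human M4 were grown in DMEM/5% FBS, plated at 20,000 per well and grown overnight at 37 °C. After PBS washes, cells were incubated with an ACh concentration series, with or without increasing test compound concentrations, plus [3H]-NMS (~0.1 nmol/L). Atropine (10 μmol/L) defined nonspecific binding. Cells were washed with ice-cold 0.9% NaCl and counted by scintillation. KB and α came from an allosteric ternary complex model fit.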
# [2] = target: T1, hM4 mAChR; test: [35S]-GTPγS binding assay with ACh, operational model of allosterism; format: biochemical; conditions: mean ± SEM; for LogβACh (logarithm of the activation cooperativity factors between ACh and M4-PAMs): determined by subtracting (α) from the (αβ) parameters; for LogαβACh (logarithm of the operational functional cooperativity factors between ACh and M4-PAMs) / Logτ (logarithm of the operational efficacy parameter of M4-PAMs as allosteric agonists): hM4 membranes
# Method in brief: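 Membranes from FlpInCHO cells stably expressing wild-type human M4, 15 μg per assay, preincubated 60 min at 30 °C with 10 μmol/L GDP and ACh (10 nmol/L–10 mmol/L), with or without M4-PAMs (0.1–10 μmol/L). [35S]GTPγS (1 nmol/L, as added) then given for 30 min at 30 °C. Bound label collected on GF/B filters and counted by scintillation. Data fitted to an operational model of allosterism and agonism.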
# [3] = test system: M1, M2, M3 and M5; test: Tango assay, selectivity over other muscarinic subtypes; format: cell-based
# Method in brief: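 HEK293 cells stably carrying a tTA-dependent luciferase reporter and a β-arrestin2–TEV fusion were kept in DMEM/10% FBS with puromycin and hygromycin B at 37 °C, 5% CO2. They were transfected, then replated on day 3 at 15,000–20,000 cells/well on poly-L-lysine. On day 4 test compound was added in HEPES/1× HBSS buffer, pH 7.4. On day 5, Bright-Glo luminescence was read after 15–20 min at room temperature (RLU). Carbachol served as reference agonist.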
# [4] = test system: M4; conditions: rhesus monkeys; cited from earlier work
# [5] = test system: M4; conditions: humans; cited from earlier work
Compound,Kb [1] [nM],LogαACh (logarithm of the binding cooperativity factor between M4-PAMs and ACh) [1],LogβACh (logarithm of the activation cooperativity factors between ACh and M4-PAMs) [2],LogαβACh (logarithm of the operational functional cooperativity factors between ACh and M4-PAMs) [2],Logτ (logarithm of the operational efficacy parameter of M4-PAMs as allosteric agonists) [2],selectivity over other muscarinic acetylcholine receptor subtypes [3],peak striatal SUV [4],peak striatal SUV [5]
"CN1Cc2ccc(-c3nc(C#N)ccc3-c3cnn(CC4CCCC4)c3)cc2C1=O [Compound 8, 5-(1-(cyclopentylmethyl)-1H-pyrazol-4-yl)-6-(2-methyl-3-oxoisoindolin-5-yl)picolinonitrile]",398,1.7 ± 0.3,0.1 ± 0.3,1.9 ± 0.2,0.3 ± 0.0,–,–,–
"Cc1ccc(-c2cnn(CC3CCCC3)c2)c(-c2ccc3c(c2)C(=O)N(C)C3)n1 [Compound 10, 6-(3-(1-(cyclopentylmethyl)-1H-pyrazol-4-yl)-6-methylpyridin-2-yl)-2-methylisoindolin-1-one]",316,1.6 ± 0.2,0.4 ± 0.2,2.0 ± 0.2,0.7 ± 0.0,–,–,–
"Cc1ccc(-c2cnn(CC3CCCC3)c2)c(-c2ccc3c(c2)C(=O)NC3)n1 [Compound 11, 6-(3-(1-(cyclopentylmethyl)-1H-pyrazol-4-yl)-6-methylpyridin-2-yl)isoindolin-1-one]",501,1.4 ± 0.2,0.5 ± 0.3,1.9 ± 0.2,0.5 ± 0.0,–,–,–
"N#Cc1ccc(-c2cnn(CC3CCCC3)c2)c(-c2ccc3c(c2)C(=O)N(CCF)C3)n1 [Compound 12, 5-(1-(cyclopentylmethyl)-1H-pyrazol-4-yl)-6-(2-(2-fluoroethyl)-3-oxoisoindolin-5-yl)picolinonitrile]",398,1.4 ± 0.1,1.1 ± 0.2,2.5 ± 0.1 ^f,0.5 ± 0.0,selective,–,–
"N#Cc1ccc(-c2cnn(CC3CCCC3)c2)c(-c2ccc3c(c2)C(=O)N(CCCF)C3)n1 [Compound 13, 5-(1-(cyclopentylmethyl)-1H-pyrazol-4-yl)-6-(2-(3-fluoropropyl)-3-oxoisoindolin-5-yl)picolinonitrile]",398,1.6 ± 0.2,0.8 ± 0.2,2.4 ± 0.2 ^f,0.6 ± 0.0,–,–,–
CC1(Cn2cc(-c3ccc(C#N)nc3-c3ccc4c(c3)C(=O)N([11CH3])C4)cn2)CCCC1 [[^11C]MK-6884],–,–,–,–,–,–,ca. 1.2,ca. 2.5

# Source: publication PMC9939360 (Acta Pharmaceutica Sinica. B, 2022)
